The nature of assay [1]: Downregulation of C/EBP delta mRNA level in mouse 3T3L1 cells at 0.3 to 3 uM after 24 hrs by RT-PCR analysis. It counts as functional, cell-based. The following applies: 3T3-L1. Summed up: (§1)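 3T3-L1 preadipocytes in adipogenic cocktail with compound (0.3-3.0 µM; 3 µM for the 2 h and 24 h time course). Total RNA extracted, cDNA made from 1 µg RNA with oligo primer, then PCR: 95 °C 10 min, 35 cycles of 95 °C 30 s, annealing 45 s, 72 °C 1 min, final 72 °C 10 min. Normalized to actin; n = 3.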

Assay [2] relates to 3T3-L1. Put plainly: Induction of apoptosis in mouse 3T3L1 cells assessed as late apoptotic cells at 0.3 uM after 24 hrs by annexin-V-FITC and PI staining based flow cytometry (reference value: 0.03%). It counts as functional.
A short description of assay [3]: Upregulation of LKB1 expression in mouse 3T3L1 cells at 3 uM after 2 and 24 hrs by western blot analysis. It counts as functional, cell-based. The following applies: 3T3-L1. Summed up: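 During 3T3-L1 differentiation with adipogenic cocktail, cells were treated with 3 µM compound for 10 min, 2 h or 24 h. Lysates in RIPA with protease/phosphatase inhibitors were run on SDS-PAGE and Western blotted. Proteins were normalized to GAPDH and expressed relative to the 10 min DMSO group, which was set at 100%; n = 3 independent experiments.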

For assay [4], the system named is 3T3-L1. Put plainly: Inhibition of adipogenesis in mouse 3T3L1 cells assessed as reduction in mature adipocytes number at 1 uM measured during 0 to 3,0 to 6,0 to 9, 3 to 6, 3 to 9 and 6 to 9 days by oil red O staining based microscopic analysis. It counts as functional, cell-based. The method in brief:
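Differentiation was induced two days post-confluence (day 0) with IBMX/dexamethasone/insulin for 3 days, then insulin medium. Compound at 1 µM was present during days 0-3, 0-6, 0-9, 3-6, 3-9 or 6-9. On day 9, cells were fixed in 4% formaldehyde, stained with Oil Red O for 30 min, and imaged by microscopy. A TG assay was also run; DMSO vehicle served as control.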

The nature of assay [5]: Downregulation of C/EBP beta mRNA level in mouse 3T3L1 cells at 0.3 to 3 uM after 24 hrs by RT-PCR analysis. It counts as functional, cell-based. The following applies: 3T3-L1. Summed up: as §1
A short description of assay [6]: Decrease in triglyceride accumulation in mouse 3T3L1 cells at 10 uM for 3 days oil red O staining based microscopic analysis. It counts as functional, cell-based. The following applies: 3T3-L1. Summed up: (§2)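 3T3-L1 cells differentiated from 2 days post-confluence with IBMX/dexamethasone/insulin cocktail for 3 days, then insulin medium to Day 6. Compounds at 1 and 10 µM added Day 0 for 3 days. Triglyceride read on Day 6 with Oil Red O (formaldehyde fixation, 30 min stain, isopropanol extraction, OD 510 nm); n = 3.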

The subject of assay [7] is 3T3-L1. Put plainly: Decrease in lipid droplet accumulation in mouse 3T3L1 cells at 1 uM measured during 0 to 3,0 to 6,0 to 9, 3 to 6, 3 to 9 and 6 to 9 days by oil red O staining based microscopic analysis. It counts as functional, cell-based. Summed up:
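3T3-L1 cells given 1 µM compound during day 0-3, 0-6, 0-9, 3-6, 3-9 or 6-9 of differentiation. On Day 9, intracellular lipid measured by TG assay (Triton lysate, GPO-POD kit, per protein) and by Oil Red O staining with microscopy; n = 3.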

Assay [8] is described as follows: Downregulation of C/EBP alpha mRNA level in mouse 3T3L1 cells at 0.3 to 3 uM after 24 hrs by RT-PCR analysis. The following applies: 3T3-L1. It counts as functional, cell-based. Summed up:
as §1

The nature of assay [9]: Downregulation of C/EBP alpha mRNA level in mouse 3T3L1 cells at 3 uM after 24 hrs by RT-PCR analysis. It counts as functional, cell-based. Conditions: 3T3-L1. The method in brief: as §1
Assay [10] can be described thus: Cell cycle arrest in mouse 3T3L1 cells assessed as number of cells at S phase at 1 uM after 24 hrs by flow cytometry (reference value: 18.1%). It counts as functional, cell-based. The following applies: 3T3-L1.
For assay [11], the system named is 3T3-L1. Nature of the assay: Induction of apoptosis in mouse 3T3L1 cells assessed as viable cells at 0.3 uM after 24 hrs by annexin-V-FITC and PI staining based flow cytometry (reference value: 98.95%). It counts as functional. The following applies: 3T3-L1, 24 h, read-out: Activity.
The nature of assay [12]: Downregulation of PPAR-gamma mRNA level in mouse 3T3L1 cells at 0.3 to 3 uM after 24 hrs by RT-PCR analysis. It counts as functional, cell-based. Conditions: 3T3-L1. The method in brief: as §1
In assay [13] the test system is HepG2. Put plainly: Decrease in triglyceride level in human HepG2 cells at 1 uM after 24 hrs by GPO-POD assay in presence of 0.5 mM oleic acid sodium. It counts as functional. The method in brief:
(§3)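 HepG-2 cells seeded, then after 24 h exposed to 0.5 mM oleic acid sodium plus compound (1 µM; dose series up to 10 µM) for 24 h, DMSO vehicle. Cells lysed in 0.2% Triton X-100 for 1 h, sonicated, centrifuged. Triglyceride measured by GPO-POD kit and cholesterol by kit, both normalized to BCA protein; n = 3.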

The nature of assay [14]: Cell cycle arrest in mouse 3T3L1 cells assessed as number of cells at S phase at 0.3 uM after 24 hrs by flow cytometry (reference value: 18.1%). It counts as functional, cell-based. Conditions: 3T3-L1.
Assay [15] relates to HepG2. Nature of the assay: Decrease in triglyceride level in human HepG2 cells after 24 hrs by GPO-POD assay in presence of 0.5 mM oleic acid sodium. It counts as functional, cell-based. The method in brief:
as §3

The subject of assay [16] is 3T3-L1. Nature of the assay: Induction of apoptosis in mouse 3T3L1 cells assessed as late apoptotic cells at 3 uM after 24 hrs by annexin-V-FITC and PI staining based flow cytometry (reference value: 0.03%). It counts as functional.
The nature of assay [17]: Cell cycle arrest in mouse 3T3L1 cells assessed as number of cells at G2/M phase at 1 uM after 24 hrs by flow cytometry (reference value: 37.2%). It counts as functional, cell-based. The following applies: 3T3-L1.
The target of assay [18] is T1, Serine/threonine-protein kinase STK11 (Mus musculus) (UniProt Q9WTK7).
T1 sequence (whole entry): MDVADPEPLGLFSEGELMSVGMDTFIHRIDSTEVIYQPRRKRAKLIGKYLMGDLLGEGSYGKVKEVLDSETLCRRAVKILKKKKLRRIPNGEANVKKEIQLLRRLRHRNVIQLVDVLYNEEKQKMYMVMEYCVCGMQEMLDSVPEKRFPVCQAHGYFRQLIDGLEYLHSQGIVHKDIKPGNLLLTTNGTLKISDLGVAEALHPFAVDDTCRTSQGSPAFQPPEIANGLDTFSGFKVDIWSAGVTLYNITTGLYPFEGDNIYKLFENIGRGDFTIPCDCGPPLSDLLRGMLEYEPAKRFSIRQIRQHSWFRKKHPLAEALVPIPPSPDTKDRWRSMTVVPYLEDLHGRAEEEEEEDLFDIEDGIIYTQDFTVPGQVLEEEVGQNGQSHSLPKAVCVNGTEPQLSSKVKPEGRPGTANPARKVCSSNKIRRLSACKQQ
Nature of the assay: Activation of LKB1-mediated ACC in mouse 3T3L1 cells assessed as increase in phophorylated ACC level at 3 uM after 3 days by western blot analysis. The following applies: 3T3-L1. It counts as cell-based.

Assay [19] deals with HepG2. Put plainly: Decrease in triglyceride level in human HepG2 cells at 10 uM after 24 hrs by GPO-POD assay in presence of 0.5 mM oleic acid sodium. It counts as functional. The method in brief: as §3
The nature of assay [20]: Downregulation of CaMKKalpha expression in mouse 3T3L1 cells by western blot analysis. It counts as functional, cell-based. The following applies: 3T3-L1.
Assay [21] in a line: Decrease in triglyceride accumulation in mouse 3T3L1 cells at 1 uM for 3 days oil red O staining based microscopic analysis. It counts as functional, cell-based. Conditions: 3T3-L1. Summed up: as §2
Assay [22] is described as follows: Downregulation of C/EBP beta mRNA level in mouse 3T3L1 cells at 3 uM after 2 and 24 hrs by RT-PCR analysis. It counts as functional, cell-based. The following applies: 3T3-L1. The method in brief: as §1

Active and inactive are the calls of the source. No cut-off for these calls is given here.

Results on one molecule are retold here after ChEMBL document CHEMBL3734704, “Synthesis and Biological Evaluation of Novel Bouchardatine Derivatives as Potential Adipogenesis/Lipogenesis Inhibitors for Antiobesity Treatment” (J Med Chem, 2015).

In the case of `O=Cc1c(-c2nc(NCCN3CCCC3)c3ccccc3n2)[nH]c2ccccc12`, the inhibition entry in [1], in assay [4], in assay [5], in [7], in assay [8] and in assay [9] was “Active” each time. For the same molecule, the inhibition result in [12], in assay [20] and in assay [22] was “Active” in each case. In addition, the Activity stood at 0.47% in assay [2]; 5.2% in assay [10]; 6.4% in assay [14]; 0.42% in assay [16]; 46.9% in assay [17]. Also, the result in assay [3] and in assay [18] was Active. Besides, the inhibition in assay [6] was 94.9%; in [15] it was “Dose-dependent effect”; in assay [21] it was 87.6%. Moreover, in assay [11], the viability at 0.3 µM worked out at 96.5%. In addition, the “inhibition (INH)” value came to 70% in [13] and 32% in assay [19].
